A short description of assay [1]: Selectivity index, ratio of IC50 for recombinant human PTP-PEST to IC50 for recombinant Mycobacterium tuberculosis PtpA. In short, it runs like this:
(§1)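 Selectivity index calculated as IC50 for PtpB, LYP, PTP-PEST or PTP1B divided by IC50 for PtpA. Both IC50 values come from pNPP hydrolysis at 37 °C with 10 min enzyme–inhibitor premix and A410 readout, using 0.5–50 µM inhibitor.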

Assay [2] has as its target T1, Phosphotyrosine protein phosphatase (Mycobacterium tuberculosis, UniProt A0A045ISB3).
T1 sequence (A0A045ISB3 whole entry): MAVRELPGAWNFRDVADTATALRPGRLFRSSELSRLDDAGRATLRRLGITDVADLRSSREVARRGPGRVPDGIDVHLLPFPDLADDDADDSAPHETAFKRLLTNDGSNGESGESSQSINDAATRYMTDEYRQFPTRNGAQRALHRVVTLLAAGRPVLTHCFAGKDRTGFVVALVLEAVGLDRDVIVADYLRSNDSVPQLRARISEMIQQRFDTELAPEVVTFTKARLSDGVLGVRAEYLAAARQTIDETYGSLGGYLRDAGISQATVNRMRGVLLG
In words: Inhibition of recombinant Mycobacterium tuberculosis PtpB using p-nitrophenyl phosphate as substrate preincubated for 10 mins followed by substrate addition and measured every minute for 10 mins by UV-VIS spectrophotometric analysis. In short, it runs like this: (§2)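 Recombinant PTP at PtpB 50 nM, LYP 169 nM, PTP-PEST 205 nM or PTP1B 38 nM, in 20 mM imidazole pH 7.0. Inhibitor (0.5–50 µM, DMSO ≤4% v/v) premixed with enzyme 10 min at 37 °C. Started with 10 mM pNPP. A410 each min for 10 min. Activity from 7 min minus 2 min. IC50 by linear regression. Triplicate.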

For assay [3], the target named is T2, Tyrosine-protein phosphatase non-receptor type 1 (Homo sapiens, UniProt P18031).
T2 sequence (P18031 whole entry): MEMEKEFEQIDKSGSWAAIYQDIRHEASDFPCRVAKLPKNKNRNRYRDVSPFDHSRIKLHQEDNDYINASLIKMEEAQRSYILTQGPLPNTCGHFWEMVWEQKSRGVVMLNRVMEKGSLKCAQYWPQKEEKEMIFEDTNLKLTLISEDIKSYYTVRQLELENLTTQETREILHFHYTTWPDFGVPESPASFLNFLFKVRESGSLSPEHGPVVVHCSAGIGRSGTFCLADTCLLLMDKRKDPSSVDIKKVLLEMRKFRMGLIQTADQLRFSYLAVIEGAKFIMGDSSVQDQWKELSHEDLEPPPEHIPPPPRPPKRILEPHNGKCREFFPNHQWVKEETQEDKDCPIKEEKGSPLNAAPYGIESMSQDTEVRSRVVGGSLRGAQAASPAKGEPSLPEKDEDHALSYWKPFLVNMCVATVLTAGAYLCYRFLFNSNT
In words: Inhibition of recombinant human Ptp1B using p-nitrophenyl phosphate as substrate preincubated for 10 mins followed by substrate addition and measured every minute for 10 mins by UV-VIS spectrophotometric analysis. In short, it runs like this:
as §2

Assay [4] is described as follows: Selectivity index, ratio of IC50 for recombinant human LYP to IC50 for recombinant Mycobacterium tuberculosis PtpA. In short, it runs like this: as §1
Assay [5] has as its system Mycobacterium tuberculosis. In words: Selectivity index, ratio of IC50 for recombinant Mycobacterium tuberculosis PtpB to IC50 for recombinant Mycobacterium tuberculosis PtpA. The procedure, abridged: as §1
The target of assay [6] is Tyrosine-protein phosphatase YopH (Yersinia enterocolitica, UniProt P15273). The experiment in a line: Inhibition of recombinant Yersinia enterocolitica YopH using p-nitrophenyl phosphate as substrate preincubated for 10 mins followed by substrate addition and measured every minute for 10 mins by UV-VIS spectrophotometric analysis.
Tyrosine-protein phosphatase YopH, sequence (P15273 whole entry): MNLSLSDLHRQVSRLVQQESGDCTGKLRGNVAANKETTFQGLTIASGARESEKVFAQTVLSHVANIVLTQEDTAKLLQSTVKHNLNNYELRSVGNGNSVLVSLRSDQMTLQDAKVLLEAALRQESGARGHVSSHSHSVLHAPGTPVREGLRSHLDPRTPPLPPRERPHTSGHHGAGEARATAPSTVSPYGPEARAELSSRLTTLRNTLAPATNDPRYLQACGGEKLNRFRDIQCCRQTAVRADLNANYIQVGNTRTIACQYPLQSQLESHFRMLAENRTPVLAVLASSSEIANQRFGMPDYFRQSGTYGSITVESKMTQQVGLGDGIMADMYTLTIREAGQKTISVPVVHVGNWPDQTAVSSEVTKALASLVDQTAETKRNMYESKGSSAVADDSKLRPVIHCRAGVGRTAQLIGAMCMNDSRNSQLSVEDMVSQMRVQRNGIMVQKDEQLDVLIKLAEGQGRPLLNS
The target in assay [7] is T3, Low molecular weight protein-tyrosine phosphatase A (Mycobacterium tuberculosis) (UniProt P9WIA1).
T3 sequence (whole entry): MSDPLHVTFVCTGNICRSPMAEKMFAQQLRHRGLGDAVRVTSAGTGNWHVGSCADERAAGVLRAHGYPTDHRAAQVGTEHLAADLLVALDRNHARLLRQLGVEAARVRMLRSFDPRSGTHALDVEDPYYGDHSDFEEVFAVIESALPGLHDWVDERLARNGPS
The experiment in a line: Inhibition of recombinant Mycobacterium tuberculosis PtpA at 25 uM using p-nitrophenyl phosphate as substrate preincubated for 10 mins followed by substrate addition and measured every minute for 10 mins by UV-VIS spectrophotometric analysis. In short, it runs like this:
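Single-point screen at 25 µM final (from 1 mM DMSO stock, 2.5% DMSO final). 50 nM recombinant Mtb PtpA in 20 mM imidazole pH 7.0, premixed with compound 10 min at 37 °C. Reaction started with 10 mM pNPP. A410 read each min for 10 min at 37 °C. Residual activity from absorbance difference 7 min minus 2 min versus no-inhibitor wells. Triplicate.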

The nature of assay [8]: Selectivity index, ratio of IC50 for recombinant Yersinia enterocolitica YopH to IC50 for recombinant Mycobacterium tuberculosis PtpA.
The target in assay [9] is T4, Low molecular weight protein-tyrosine phosphatase A (Mycobacterium tuberculosis, UniProt P9WIA1).
T4 sequence (P9WIA1 whole entry): T3 sequence (whole entry)
The experiment in a line: Non-competitive inhibition of Mycobacterium tuberculosis PtpA using p-nitrophenyl phosphate as substrate by Michaelis-Menten plot analysis. The procedure, abridged: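 Mtb PtpA-catalysed pNPP hydrolysis with pNPP varied 0.2–20 mM at each of three inhibitor concentrations. Rates expressed as specific activity (µmol pNPP min-1 mg-1). Vmax and Km fitted to Michaelis–Menten equation. Ki from non-linear fits to competitive or non-competitive inhibition equation, at least three independent experiments.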

What is called pIC50 is −log10 of the IC50, conventionally taken in molar units. For orientation: inhibition means the change of the read-out against control, counted positive when it falls. By pKi is commonly meant −log10 of the Ki, conventionally taken in molar units. A low value points to a high Ki.

pIC50, pKi: −log10 of the molar value. A value given as a limit tells only on which side of the number the result lay.

Regarding `Cc1ccc(NC(=S)N/N=C/c2ccc(-c3cc(C(F)(F)F)ccc3Cl)o2)cc1`, the Ratio IC50 in [1] was over 5.5; in assay [4], over 5.5; in assay [5] it was 3.3; in assay [8] it was 0.8. For the same molecule, the pIC50 was 4.52 in assay [2], 4.42 in [3] and 5.16 in [6]. For the same molecule, the inhibition in assay [7] was determined as 66%.

`FC(F)(F)c1ccc(Cl)c(-c2ccc(/C=N/NC(=S)Nc3cccc4ccccc34)o2)c1`: the Ratio IC50 in assay [1] was 5.4; in [4] it was over 10.3; in [5] it was 2.1; in assay [8], 0.9. In addition, the pIC50 in [2] was 5.21; in [3] it was 5.03; in assay [6], 5.59. In addition, the pKi in [9] is 5.77. Also, in [7], the inhibition was found to be 86.7%.

Take `S=C(N/N=C/c1ccc(-c2ccccc2)cc1)Nc1cccc2ccccc12`: the Ratio IC50 is over 6.8 in assay [1], over 6.8 in assay [4], 2.4 in assay [5] and 0.9 in assay [8]. Further, the negative-log IC50 (pIC50) in assay [2] was 4.75; in assay [3], under 4.30; in assay [6] it was 5.19. In assay [9], this molecule had a pKi of 5.25. Besides, in assay [7], the inhibition worked out at 79.7%.

Consider `O=[N+]([O-])c1ccc(/C=N/NC(=S)Nc2cccc3ccccc23)cc1`, for which the Ratio IC50 is over 5.3 in [1], over 5.3 in assay [4], 1.9 in assay [5] and 0.7 in assay [8]. Besides, the pIC50 in [2] was 4.74; in [3], 4.77; in assay [6], 5.15. Further, in assay [9], the pKi was 5.92. The inhibition in [7] worked out at 77.7%.
